The record followed here is BindingDB's records for doi:10.1016/j.bmc.2010.11.059 (University of Eastern Finland, 2011).

Sequence of Cannabinoid receptor 2 (P34972 whole entry): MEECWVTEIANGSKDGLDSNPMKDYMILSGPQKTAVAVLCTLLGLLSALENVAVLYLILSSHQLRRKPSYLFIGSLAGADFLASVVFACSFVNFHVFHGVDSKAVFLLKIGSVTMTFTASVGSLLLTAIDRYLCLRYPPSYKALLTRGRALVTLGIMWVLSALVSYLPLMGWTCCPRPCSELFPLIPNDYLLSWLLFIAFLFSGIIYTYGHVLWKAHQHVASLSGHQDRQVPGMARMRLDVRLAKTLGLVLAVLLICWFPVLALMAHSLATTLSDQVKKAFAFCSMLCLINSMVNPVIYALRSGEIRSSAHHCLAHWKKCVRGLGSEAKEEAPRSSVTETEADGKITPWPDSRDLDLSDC

One experiment deals with Cannabinoid receptor 2 (Homo sapiens, UniProt P34972). Put plainly: Agonist activity at human recombinant cannabinoid CB2 receptor expressed in CHO cells by [35S]GTPgammaS binding assay. An outline of the steps:
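hCB2 [35S]GTPγS binding concentration–response curves, run only for ligands giving over 50% relative activity at 10 µM. logEC50 and Emax come from nonlinear regression fitted to a sigmoidal concentration–response equation. Emax is given as percent of the 10 nM HU-210 response. Mean SEM of at least three experiments in duplicate.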
What is called EC50 is the concentration that produces a half-maximal response. In the case of `Clc1ccc(Nc2ccc3ccccc3n2)cc1` [N-(4-chlorophenyl)quinolin-2-amine], the EC50 was 1990 nM.
On to `Clc1cccc(Nc2ccc3ccccc3n2)c1`, for which the EC50 is 2510 nM.
Same read-out and setting: with `Clc1ccccc1Nc1ccc2ccccc2n1` the figure was 6300 nM; with `c1ccc2nc(NC3CCCCC3)ccc2c1`, 6300 nM.
Take `O=C(c1cnc(Nc2cccc(C(F)(F)F)c2)c2ccccc12)N1CCOCC1`: the EC50 is 15.8 nM.
On the same count and under the same terms, in the case of `COc1ccccc1Nc1ccc2ccccc2n1` it was 5010 nM; in that of `O=C(NCC1CCCCC1)c1cnc(Nc2cccc(C(F)(F)F)c2)c2ccccc12`, 1580 nM; in that of `FC(F)(F)c1cccc(Nc2ncnc3ccccc23)c1`, 2510 nM.
Still for that read-out and setting: in the case of `FC(F)(F)c1ccccc1Nc1ccc2ccccc2n1` it was 6300 nM.
Same read-out and setting: with `FC(F)(F)c1cccc(Nc2nccc3ccccc23)c1` the figure was 1580 nM; with `COc1cccc(Nc2ccc3ccccc3n2)c1`, 2510 nM; with `c1ccc(Sc2ccc3ccccc3n2)cc1` [2-Phenylsulfanyl-Quinoline], 3980 nM.
`Brc1cccc(Nc2ccc3ccccc3n2)c1`: the EC50 was 1990 nM.
In the case of `FC(F)(F)c1cccc(Nc2ncc3ccccc3n2)c1`, the EC50 was determined as 3160 nM.
For `COc1ccc(Nc2ccc3ccccc3n2)cc1` [2-(4''-Methoxyanilino)Quinoline], the EC50 stood at 1990 nM.
As to `FC(F)(F)c1cccc(Nc2ccc3ccccc3n2)c1`, the EC50 is 1250 nM.
The same measure, in the same setting: in the case of `O=C(NC1CCCCC1)c1cnc(Nc2cccc(C(F)(F)F)c2)c2ccccc12` it was 1990 nM.
The same measure, in the same setting: in the case of `FC(F)(F)c1cccc(Nc2ccnc3ccccc23)c1` it was 3160 nM; in that of `FC(F)(F)c1cccc(Nc2cnc3ccccc3n2)c1`, 3980 nM.

The next experiment deals with Cannabinoid receptor 1 (Rattus norvegicus, UniProt P20272). Put plainly: Antagonist activity at rat cannabinoid CB1 receptor in Wistar rat cerebellar membranes by [35S]GTPgammaS binding assay. An outline of the steps: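 Non-recombinant rat cerebellar membrane fractions, [35S]GTPγS binding. Compounds screened at a single concentration for their ability to antagonise the response to 10 nM HU-210 agonist.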
Sequence of Cannabinoid receptor 1 (P20272 whole entry): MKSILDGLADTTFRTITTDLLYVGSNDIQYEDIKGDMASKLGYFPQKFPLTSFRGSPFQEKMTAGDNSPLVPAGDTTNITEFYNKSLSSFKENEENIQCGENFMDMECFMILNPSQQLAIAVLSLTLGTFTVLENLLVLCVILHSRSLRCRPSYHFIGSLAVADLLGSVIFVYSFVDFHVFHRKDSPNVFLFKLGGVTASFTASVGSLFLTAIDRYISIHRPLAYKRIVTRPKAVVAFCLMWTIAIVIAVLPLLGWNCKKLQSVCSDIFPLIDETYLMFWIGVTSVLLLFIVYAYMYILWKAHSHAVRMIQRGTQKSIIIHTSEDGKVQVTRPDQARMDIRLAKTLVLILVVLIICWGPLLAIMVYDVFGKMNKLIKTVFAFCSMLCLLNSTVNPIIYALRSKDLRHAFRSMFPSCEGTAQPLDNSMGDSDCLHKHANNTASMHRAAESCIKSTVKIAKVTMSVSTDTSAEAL
Background: GTPγS is a poorly hydrolysed GTP analogue; its binding reports G protein activation.
`O=C(c1cnc(Nc2cccc(C(F)(F)F)c2)c2ccccc12)N1CCOCC1`: a half-maximal response (EC50) required 9990 nM.
